An excerpt weighted towards active compounds, which were near 4.1% of everything screened.
KCNQ1 inh – blocks the human KCNQ1 potassium channel; P51787; CHO-K1 KCNQ1, FluxOR thallium flux fluorescence; active compounds read high; B-score at 10 µM; 310,000 tested, 1.3% active;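 active = compounds whose thallium flux B-score, printed positive for inhibition, exceeds three library SD while starting fluorescence stays within three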;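 note: channel opened by potassium depolarization with thallium stimulus after 20 min compound exposure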
hERG rescue – compounds protecting human hERG from proarrhythmic drug block; Q12809; activation (rescue from dofetilide block), less the hit threshold, % at 10 µM; 310,000 tested, 0.51% active; CHO-hERG, FluxOR thallium flux, dofetilide IC70 present;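 active = activation above the mean of controls blocked by dofetilide plus 5 SD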;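 note: thallium influx through hERG after potassium depolarization seen as dye fluorescence rise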
KCNK9 block – inhibitors of human KCNK9 two-pore domain potassium channel; 310,000 tested, 1.2% active; HEK293 KCNK9, FluxOR thallium flux fluorescence; active compounds read low; AID 488922; Q9NPC2; B-score at 10 µM;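 active = ratio B-score over 3 SD below the library mean, with starting fluorescence within 5 SD of its mean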;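 note: negative B-score means less thallium flux so channel inhibition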
Target sequence (Q9NPC2 whole entry, looked up, the tested form may be a part): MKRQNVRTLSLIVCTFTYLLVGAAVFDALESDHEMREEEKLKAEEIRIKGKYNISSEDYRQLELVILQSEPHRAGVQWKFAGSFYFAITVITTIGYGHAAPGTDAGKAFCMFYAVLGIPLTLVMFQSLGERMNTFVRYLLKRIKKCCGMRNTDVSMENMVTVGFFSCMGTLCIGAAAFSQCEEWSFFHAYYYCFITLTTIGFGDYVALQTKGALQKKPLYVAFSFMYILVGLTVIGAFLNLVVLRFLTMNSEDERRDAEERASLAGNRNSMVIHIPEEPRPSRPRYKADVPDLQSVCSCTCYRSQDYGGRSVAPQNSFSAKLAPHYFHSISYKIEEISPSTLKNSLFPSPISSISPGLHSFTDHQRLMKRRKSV
KCNQ1 act – potentiates or activates the human KCNQ1 potassium channel; CHO-K1 KCNQ1, thallium flux FluxOR fluorescence; active compounds read high; B-score at 10 µM; 310,000 tested, 0.35% active;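 active = fluorescence ratio B-score, a plate-corrected score, at least three library SD, with initial intensity B-score within 5 SD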
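Schedule – 37 °C overnight plating, 90-min dark dye load, 20-min compound pretreatment · System – stable KCNQ1 CHO-K1 line · Probe or stimulus – thallium- and potassium-containing depolarizing buffer · Measured by – kinetic FluxOR fluorescence, 10 s baseline plus 110 s post-stimulus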
Cl transport mod – modulates chloride dependent transport by human KCC2. AID 1456. KCC2 cells, thallium flux FluoZin-2 fluorescence. B-score of Tl+ flux slope (higher = more flux/activation; lower = inhibition) at 10 µM. 190,000 tested, 2.2% active. Q9H2X9;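 active = thallium flux slope and its plate-corrected score both differing from the plate sample mean at a set confidence after two filtering rounds, in either direction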;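 note: slope of fluorescence scaled to starting intensity during 10 to 20 s after thallium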
KCNK3 inh – human KCNK3 channel inhibition, primary screen; O14649; CHO-KCNK3 thallium flux, FluxOR fluorescence; active compounds read low; B-score at 10 µM; 340,000 tested, 0.84% active; AID 602410;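 active = B-score under library mean minus 4 SD, starting fluorescence ratio at most library mean plus 5 SD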;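 note: more negative B-score means stronger inhibition of thallium flux through KCNK3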
Target sequence (O14649 whole entry, looked up): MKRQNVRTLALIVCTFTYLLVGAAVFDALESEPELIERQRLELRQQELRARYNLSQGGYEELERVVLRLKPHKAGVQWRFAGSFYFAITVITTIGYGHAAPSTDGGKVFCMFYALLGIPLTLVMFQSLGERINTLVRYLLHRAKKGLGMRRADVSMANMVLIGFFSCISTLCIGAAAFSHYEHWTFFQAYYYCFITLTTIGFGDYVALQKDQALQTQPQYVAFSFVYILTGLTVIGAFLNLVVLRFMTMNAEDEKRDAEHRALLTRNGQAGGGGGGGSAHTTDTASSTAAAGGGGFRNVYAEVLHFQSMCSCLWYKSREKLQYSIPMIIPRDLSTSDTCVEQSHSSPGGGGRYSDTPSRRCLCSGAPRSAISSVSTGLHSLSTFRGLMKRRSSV
KCC2 sec1 – KCC2 (human) modulation, secondary assay; shares compounds with Cl transport mod; 3,700 tested, 15% active; AID 1713; HEK293-KCC2, thallium flux, FluoZin2 fluorescence; active compounds read high; normalised thallium flux (F/F0 slope) at 10 µM;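 active = thallium flux slope above the same plate's solvent-only control mean plus 3 SD; inconclusive = the two replicate wells disagree; inactive = no significant difference from solvent-only control wells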
KCC2 bumet counter – thallium flux persisting under bumetanide in KCC2 cells, counter-screen secondary assay; shares compounds with Cl transport mod; HEK293-KCC2 + bumetanide/ouabain, thallium flux FluoZin2; active compounds read high; normalized thallium flux at 10 µM; 3,700 tested, 49% active;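 active = thallium entry rate above the same plate's blocked-transporter control wells by more than 3 SD; inconclusive = the two repeat wells disagree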;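 note: raw slope of fluorescence over initial fluorescence between 10 and 20 s after thallium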
KCC2 secondary2 – KCC2 (human) modulation, second secondary assay | 3,700 tested, 23% active | shares compounds with Cl transport mod | AID 1715 | HEK293-KCC2, thallium flux FluoZin2 fluorescence; actives lie on both sides; F/F0 rise rate, 10–20 s post-thallium | normalized thallium flux at 10 µM;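 active = thallium flux slope more than 3 SD above or below the plate's solvent-only control mean, mostly below; inconclusive = the two repeat wells disagreed; inactive = no significant shift from solvent-only controls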;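 note: raw slope with 0.1% DMSO as baseline and bumetanide as block control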
HEK counter1 – counter-screen for KCC2 modulators: effect in parental HEK293 cells | thallium flux FluoZin2, ouabain; baseline-ratio fluorescence slope, 10–20 s after thallium | shares compounds with Cl transport mod | thallium flux rate (normalised fluorescence) at 10 µM | 3,700 tested, 46% active;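 active = thallium flux rate significantly above the same plate's solvent-only control wells, beyond their mean plus 3 SD; inconclusive = the two replicate wells gave conflicting results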
KCC2 retest ouab – KCC2 (human) modulation, ouabain retest; HEK293-KCC2, thallium flux FluoZin2 fluorescence; bidirectional: low = inhibitor, high = activator; raw Tl+ flux slope (below DMSO = inhibition, above = activation) at 10 µM; shares compounds with Cl transport mod; 3,700 tested, 48% active;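 active = thallium flux slope beyond 3 SD from same-plate DMSO control mean in most replicates, usually higher, sometimes lower; inconclusive = repeat tests gave conflicting results; inactive = no significant difference from controls in most replicates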;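 note: slope of initial-normalized fluorescence between seconds 10 and 20 after thallium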
HEK counter2 – acts in parental HEK cells, second KCC2 counter-screen. shares compounds with Cl transport mod. thallium flux slope at 10 µM. 3,700 tested, 33% active. HEK293 parental, thallium flux FluoZin-2 fluorescence slope;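 active = thallium flux slope above the same plate's solvent-control mean plus 3 SD in both duplicate wells; inconclusive = duplicate wells that disagreed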;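 note: run without ouabain in cells lacking the KCC2 cotransporter; slope of fluorescence scaled to its starting value between 10 and 20 s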
An asterisk follows results filed as active; i = inactive; ? = inconclusive; nt = not tested or not shown.

SMILES	KCNQ1 inh	hERG rescue	KCNK9 block	KCNQ1 act	Cl transport mod	KCNK3 inh	KCC2 sec1	KCC2 bumet counter	KCC2 secondary2	HEK counter1	KCC2 retest ouab	HEK counter2
CSc1ccccc1C(=O)NCCOc1ccccc1C	i	-4.9	i	i	nt	i	nt	nt	nt	nt	nt	nt
O=C(CN1C(=O)NC2(CCCC2)C1=O)Nc1cc(C(F)(F)F)ccc1N1CCCCC1	i	-6.8	i	i	nt	i	nt	nt	nt	nt	nt	nt
C/C(=N\NC(=O)C1CC1)c1ccc(C)c(C)c1	i	-8.3	i	i	nt	i	nt	nt	nt	nt	nt	nt
O=C(C1=C[C@@H](c2ccc(C(F)(F)F)cc2)C[C@@H](OCCCCO)O1)N1CCN(Cc2ccccc2)CC1	i	-12.2	i	i	-2.1	i	nt	nt	nt	nt	nt	nt
O=C(Nc1cccc(F)c1)C1CCCCC1	nt	nt	nt	nt	nt	i	nt	nt	nt	nt	nt	nt
O=C(NN=C(Cc1ccccc1)Cc1ccccc1)c1ccccc1O	i	-7.1	i	i	22.9*	i	?	0.0624*	0.05*	0.0365*	0.049*	0.0314*
O=C(/C=C/c1ccc(F)cc1)NC(=S)N1CCN(Cc2ccccc2)CC1	i	-1.7	i	i	40*	i	0.00633	0.0421*	0.0321	0.0303*	0.0307*	0.0256*
O=C(NCCc1ccccc1)/C(=N\O)c1ccccc1	i	-7.0	i	i	nt	i	0.00604	0.00444	?	0.0072	0.0155	0.01
CSc1nc2[nH]c3c(c2c2ncnn12)CCCC3	i	-8.6	i	i	-0.0136	i	0.00879	0.00608	0.0315	0.00752	0.0192	0.0108
CCOc1ccc2nc(N(CCN(C)C)C(=O)c3cc4ccccc4cc3OC)sc2c1	i	-18.5	i	i	nt	i	nt	nt	nt	nt	nt	nt
Cn1nnc(NC(=S)NC(=O)c2ccc(-c3ccc(Br)cc3)o2)n1	i	-5.2	i	i	5.2*	i	0.0141*	0.0177*	0.0316	0.0167*	?	0.0121
O=C(N/C(=C/c1ccc([N+](=O)[O-])cc1)C(=O)N1CCOCC1)c1ccco1	i	-4.6	i	i	nt	i	nt	nt	nt	nt	nt	nt
O=C(NCc1ccccn1)c1cc(S(=O)(=O)N2CCN(c3ccccc3)CC2)ccc1Cl	i	-14.4	i	i	nt	i	0.00671	0.00422	0.0256*	0.00763	?	0.0108
CCOc1ccc(OCCC(=O)N(CC)CC(=O)NCc2ccc(Cl)cc2)cc1	i	-13.1	i	i	nt	i	nt	nt	nt	nt	nt	nt
CC(OC(=O)CCOc1ccccc1)C(=O)NC1CC1 (stereo not given)	i	-9.5	i	i	nt	i	nt	nt	nt	nt	nt	nt
COc1ccc(OC)c(CN2CCN(c3ccccc3OC)CC2)c1	i	-6.8	i	i	8.77*	i	0.00583	0.00509	0.0307	0.0081	0.0193	0.0111
O=C(NC(=S)N1CCN(C/C=C/c2ccccc2)CC1)c1c(F)cccc1F	i	-3.6	i	7*	6.81*	i	0.0178*	0.0418*	0.0302	0.0155*	?	?
CCOC(=O)c1sc2nc[nH]c(=O)c2c1C	i	-7.5	i	i	5.81*	i	0.00844	0.00644	0.0301	0.00755	0.0234	?
CC(C)[C@H](NC(=O)N1c2ccccc2NC(=O)[C@@H]1C(C)C)C(=O)N[C@H](Cc1ccccc1)C(=O)O	i	-5.6	i	i	nt	i	nt	nt	nt	nt	nt	nt
CCCCNc1cc(C(=O)O)cc(S(N)(=O)=O)c1Oc1ccccc1	i	-14.0	i	i	-6.42*	i	0.00628	0.00463	0.0227*	0.00643	0.013*	0.00935
CCCc1cc(C(=O)Nc2sc3c(c2C#N)CCC3)no1	i	-6.9	i	i	6.15*	i	0.00781	0.0236*	0.0289	0.0182*	?	0.0164*
N#CC1=C(N)NC(SCc2ccccc2)=C(C#N)C12CCCCC2	i	-36.8	i	i	-3.16*	i	0.00566	0.0046	?	0.00723	0.0171	0.0106
C=CCN(CC=C)C(=S)NC(=O)c1ccc(OC)cc1	i	28.4*	i	13*	71.2*	i	0.0527*	0.119*	0.0903*	0.0986*	0.0928*	0.0955*
Cc1ccc(C)c(NC(=S)NNC(=O)c2sccc2C)c1	i	-7.7	i	i	4.07*	i	0.0109	0.0261*	0.0379	?	0.0312*	0.0111
COc1ccc(C)cc1N=Nc1ccc(O)c2ncccc12	i	-6.8	i	i	21.3*	i	0.0069	0.0349*	0.0389*	0.0212*	0.0352*	0.0226*
SMILES	KCNQ1 inh	hERG rescue	KCNK9 block	KCNQ1 act	Cl transport mod	KCNK3 inh	KCC2 sec1	KCC2 bumet counter	KCC2 secondary2	HEK counter1	KCC2 retest ouab	HEK counter2
COc1cc(/C=C2/C(=O)c3cccc([N+](=O)[O-])c3C2=O)c(Br)cc1O	nt	nt	nt	nt	-4.67*	i	0.0106	0.00779	0.0331	0.00652	0.0185	0.0101
CC(C)CCn1c(O)c(N=Nc2ccccn2)c2ccccc21	i	-10.3	i	i	6.87*	i	0.00923	0.0212*	0.0348	?	?	0.0129
CCCN1C(=O)/C(=C/c2ccc(C)o2)NC1=S	i	-0.3	i	i	82.7*	nt	0.0216*	0.12*	?	0.0495*	0.0846*	0.0178*
Cc1cc(NC(=O)c2cccc3c2C(=O)N(C2CCCCC2)C3)ccc1Br	i	-4.7	i	i	nt	i	nt	nt	nt	nt	nt	nt
Cc1cc(C)c(C)c(S(=O)(=O)NCCCN2CCCC2=O)c1C	i	-4.5	i	i	nt	i	nt	nt	nt	nt	nt	nt
Cc1ccc(/C=C2/Sc3ccccc3N(CC(=O)NCCCOC(C)C)C2=O)cc1	i	-13.0	i	i	-3.34*	i	0.00991	0.00636	?	0.00658	0.0141*	0.0105
